From PubChem BioAssay
DDE Tn6 FP inh: DD(E)-Tn6 binding inhibition, primary FP screen; P02675; Fibrin DD(E) TRITC-Tn6 fluorescence polarization displacement; inhibition, % at 8.3 µM; 370,000 tested, 0.21% active;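 active = inhibition above a per-campaign cutoff: mean of compounds within control limits plus 3 SD, cut at about 15% in these data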;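 note: 0% = median of all compound wells on the plate and 100% = blocking peptide control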
Target sequence (P02675 whole entry, looked up): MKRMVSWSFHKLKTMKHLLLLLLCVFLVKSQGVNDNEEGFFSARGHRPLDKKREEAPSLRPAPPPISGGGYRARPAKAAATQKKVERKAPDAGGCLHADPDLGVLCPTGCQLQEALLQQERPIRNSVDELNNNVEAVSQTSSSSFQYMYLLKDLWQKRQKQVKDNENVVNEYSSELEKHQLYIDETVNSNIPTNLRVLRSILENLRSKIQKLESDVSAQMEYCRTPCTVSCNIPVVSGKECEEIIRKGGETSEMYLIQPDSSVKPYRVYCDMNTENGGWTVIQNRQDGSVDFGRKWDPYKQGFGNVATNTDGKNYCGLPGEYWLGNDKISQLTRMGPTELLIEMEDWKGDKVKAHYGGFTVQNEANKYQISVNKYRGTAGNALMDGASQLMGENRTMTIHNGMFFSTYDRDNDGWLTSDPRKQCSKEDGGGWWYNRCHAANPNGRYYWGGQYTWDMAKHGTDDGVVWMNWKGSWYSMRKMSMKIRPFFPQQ
CRFR2-BP antag: CRF-BP/CRF-R2 complex antagonism | AID 588475 | HEK293 CRF-R2/CRF-BP, CRF-induced calcium fluorescence | inhibition, % at 11.8 µM | 350,000 tested, 0.59% active;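 active = inhibition of the ligand-induced calcium signal above about 50% at the single tested concentration, limit read from the data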
Tn7 DDE FP: disrupts Tn7 cyclic peptide binding to fibrin D-Dimer-E complex. P02675. FP displacement of FITC-Tn7 peptide from fibrin DD(E); 0% = median of compound wells per plate. 370,000 tested, 0.13% active. AID 720508. inhibition, % at 8.3 µM;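 active = inhibition above the mean of compounds falling within the control limits plus 3 SD of them, cut at about 14% in these data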;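 note: 0% = plate median of compound wells and 100% = 10 µM Aha-Tn7 peptide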
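Test system – human fibrin DD(E) · Times – 10 min preincubation, 3 h with tracer, room temperature · Detection – fluorescence polarization of the labelled Tn7 tracer · Measure – percent inhibition normalized to high-control wells · Benchmarks – high control wells with 10 µM unlabelled Aha-Tn7 peptide (full inhibition) · Repeats – singlicate testing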
CRFR2-BP ag: agonists of human CRF-binding protein/CRF-R2 receptor complex; HEK293 CRF-R2/CRF-BP, calcium dye fluorescence (FLIPR); percent of saturating CRF peptide response; activation, % at 13.2 µM; 350,000 tested, 0.46% active; AID 588473;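 active = activation of at least 50%, plus an integration ratio under a set limit after plate pattern correction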;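 note: plate controls were neutral control wells without compound for no effect and CRF at EC100 for full effect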
DDE Tn6 FP ctr: counter-screen for inhibitors of Tn6 peptide binding to fibrin DD(E); shares compounds with DDE Tn6 FP inh; TRITC-Tn6 fluorescence polarization displacement; 0% = median of compound wells, not DMSO; inhibition, % at 8.3 µM; 680 tested, 2% active; AID 720621;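 active = inhibition above the mean of test compounds lying between the control limits plus 3 SD of those, cut at about 14% in these data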;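 note: 0% = median of compound wells and 100% = wells with Aha-Tn7 blocking peptide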
Tn6 DDE conf: DD(E)-Tn6 binding inhibition, FP confirmation; 680 tested, 10% active; AID 720631; FP displacement of TRITC-Tn6 peptide from DD(E); 0% = per-plate median of test wells; shares compounds with DDE Tn6 FP inh; inhibition, % at 8.3 µM;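 active = inhibition above the mean of compounds lying within the control limits plus 3 SD, cut at about 16% in these data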;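 note: 100% = high control wells holding a competing inhibitor peptide at 10 µM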
Starred values were filed as active, the others as inactive; x = not tested or not shown. In the library only some 1.3% were active in any assay of this set; here they are far more common.

SMILES	DDE Tn6 FP inh	CRFR2-BP antag	Tn7 DDE FP	CRFR2-BP ag	DDE Tn6 FP ctr	Tn6 DDE conf
CCCC(=O)Nc1cc(OC)c(NC(=S)Nc2ccc(CC)cc2)cc1OC	36*	6	4	-1	4	3
CCN1C(=O)[C@H]2[C@@H](c3ccc(C)cc3)N3C(=O)N(c4ccc(C)cc4)C(=O)[C@@]3(C)[C@H]2C1=O	6	0	-5	-1	x	x
O=C(Nc1cc(S(=O)(=O)Nc2ccccc2Cl)ccc1O)c1ccc(F)cc1F	9	22	11	24	x	x
O=C(Nc1nccs1)c1ccc(-c2ccc(F)c(Cl)c2)o1	27*	7	4	-1	2	16*
CCCCN(C)CCCNC(=O)CCn1nc(-c2ccccc2)ccc1=O	16*	-3	8	1	0	2
CN(CCc1ccccc1)C1CCCN(C(=O)Cn2cccn2)C1 (stereo not given)	17*	-13	7	1	-6	-10
O=C(c1cccnc1Cl)N1CCC(Oc2cccnc2)CC1	3	x	4	x	x	x
O=C(OCC(=O)N1CCCCC1)c1cccs1	-2	-15	9	2	x	x
CCC(C)N(C(=O)c1ccc(CNC(=O)c2cccc(Br)c2)cc1)C(C)CC (stereo not given)	-7	x	-3	x	x	x
O=C(O)c1cc(NC(=O)c2ccc(Cl)c([N+](=O)[O-])c2)cc(C(=O)O)c1	-1	2	0	0	x	x
CCN(CC)CCN(C(=O)CCOc1ccccc1)c1nc2ccc(F)cc2s1	16*	-26	4	4	10	4
CCCC(=O)Nc1cc(OC)c(NC(=S)Nc2cccc(C)c2)cc1OC	26*	-3	-3	-1	-3	-18
COc1ccc(Cl)cc1NC(=O)CC(=O)Nc1cc(Cl)ccc1OC	-7	-1	2	2	x	x
c1ccc2c(c1)CCN(C1=Nc3cccc4cccc1c34)C2	18*	-36	-4	10	-7	63*
C[C@@]12C(C[C@H](O)[C@@]34C[C@@H](CCC13)[C@@H](CO)C4=O)[C@](C)(C(=O)O)CC[C@@H]2O (stereo not given in full)	21*	x	6	x	-3	-9
O=C(CSc1nc2ccccc2o1)NN=C/C=C\c1ccccc1[N+](=O)[O-]	3	x	0	x	x	x
COc1ccc(NC(=O)CSc2ccc3c(c2)OCCO3)cc1	-1	7	4	0	x	x
Cc1ccc(CN2C(=O)C(F)(F)Oc3ccccc32)cc1	3	x	5	x	x	x
COc1ccc2c(c1)CCCN2C(=O)C1CCCN(S(=O)(=O)c2c(C(C)C)cc(C(C)C)cc2C(C)C)C1 (stereo not given)	1	x	7	x	x	x
CC(C1CC1)N(Cc1ccccc1)C(=O)NC(=O)c1ccccc1 (stereo not given)	18*	-1	0	1	0	1
CCn1c2ccccc2c2cc(C=NNC(=O)c3ccoc3C)ccc21	-2	x	0	x	x	x
Cc1ccc(S(=O)(=O)N2CCC(C(=O)NCc3cccs3)CC2)cc1	-2	x	8	x	x	x
COC(=O)C[C@@H]1CC[C@H]2[C@@H](COc3ccc(NC(=O)c4cc(C)on4)cc3C(=O)N2C)O1	6	x	-2	x	x	x
COc1ccc(Nc2c(-c3ccc(F)cc3)nc3nc(C)cc(C)n23)cc1	17*	x	8	x	-1	-7
COCCNC(=O)Cn1c(=O)n(Cc2ccc(C(=O)NCCc3ccc(OC)c(OC)c3)cc2)c(=O)c2ccccc21	17*	-11	3	-1	-2	-5
SMILES	DDE Tn6 FP inh	CRFR2-BP antag	Tn7 DDE FP	CRFR2-BP ag	DDE Tn6 FP ctr	Tn6 DDE conf
Cc1nc2ccccc2n1-c1nc(-c2ccco2)cc(C(F)(F)F)n1	18*	4	0	0	-3	-5
COC(=O)c1cc2c(c3c4cc(OC)ccc4n(S(=O)(=O)c4ccc(OC)cc4)c13)C(=O)N(C1CCCCC1)C2	-9	x	-2	x	x	x
O=C(N/N=C/c1cccnc1)C(=O)N1CCCCCC1	15*	12	7	1	-3	-4
C#CCOCCOCCOCCNc1nc(N2CCN(C(=O)CCCCCCCCCCNC(=O)[C@@H](CCC(=O)O)n3cc(CCCCCN)nn3)CC2)nc(N2CCN(C(=O)CCCCCCCCCCNC(=O)[C@H](CO)n3cc(CCCCCN)nn3)CC2)n1	x	0	x	9	x	x
Cc1ccc2c(c1)C1CS(=O)(=O)N(C3CCCC3)CN1C2 (stereo not given)	-2	x	1	x	x	x
O=C(Nc1cccc(-c2nc3ccccc3[nH]2)c1)c1cccc(NC(=O)c2ccco2)c1	86*	18	9	2	6	30*
CSC1=NSC2=NC(=O)/C(=C\c3cccs3)C(=N)N12	-2	20	-4	0	x	x
COC(=O)[C@@]12CCCCC3=C1N(CCC3)C(=O)[C@H]2CC(=O)N1CCSCC1	-4	x	-3	x	x	x
O=C(N/N=C(\CC(=O)c1cccs1)C(F)(F)F)c1ccncc1	-1	-2	-7	0	x	x
COC(=O)c1c[nH]c(=O)c2ccccc12	16*	-4	2	0	4	-4
O=C(Nc1ccc(Br)cc1)c1ccc(N2C(=O)C3CC=CCC3C2=O)cc1 (stereo not given)	-1	-3	11	2	x	x
Cc1ccc(NS(=O)(=O)c2ccc(Cl)c(C(=O)Nc3ccccc3-c3nc4ccccc4[nH]3)c2)cc1C	16*	-43	-5	0	8	3
COc1ccc(NS(=O)(=O)c2ccc3nc(COc4ccc5ccccc5c4)[nH]c3c2)cc1	54*	-12	4	17	-1	-10
CN(C)c1ccc(NC(=S)OC2CCC23CCC(c2ccccc2)CC3)cc1 (stereo not given)	9	x	-8	x	x	x
Cc1c(Cl)cn2c(=O)cc(CN3CCN(c4ccccc4)CC3)nc2c1Cl	15*	-2	6	0	6	2
COCCCNC(=O)C[C@H]1C[C@@]2(C(=O)OC)C(=C[C@H](C(C)(C)C)O[C@@H]2C)N(Cc2ccco2)C1=O	-2	x	-6	x	x	x
COC(=O)C1CN(CCO)CCS(=O)(=O)N1Cc1cn(Cc2ccc(C)cc2)nn1 (stereo not given)	3	x	4	x	x	x
Cc1cccnc1C(NC(=O)C1CCN(CCOc2ccc(Cl)cc2Cl)CC1)c1ccc(Cl)cc1 (stereo not given)	16*	x	-1	x	7	0
COc1ccc(Cl)cc1NC(=O)COC(=O)CCNC(C)=O	17*	-6	6	1	9	5
CN(Cc1cn(Cc2cccc(Cl)c2)nn1)C1CN(Cc2cn(Cc3cccc(Cl)c3)nn2)S(=O)(=O)C1 (stereo not given)	16*	x	2	x	-8	-8
O=C(CSc1ccc(-c2nc3ccccc3[nH]2)cn1)Nc1ccc(S(=O)(=O)N2CCCC2)cc1	59*	5	2	1	-5	-3
